PMC7157925 (Steroids, 2003)

How the values were obtained:
HSV-2 strain G = assay: Antiviral assay, reduction of virus plaque formation in Vero cells; type: cell-based, herpes simplex virus type 2; details: at a concentration up to 50 μg/ml
HSV-2 = assay: Virucidal assay; set-up: species or system herpes simplex virus type 2; details: HSV-2 suspension incubated with compound 1 h at 37 °C
Summary of the method: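 HSV-2 strain G suspension (4×10^5 PFU) mixed with an equal volume of maintenance medium (MEM, 1.5% bovine serum), with or without various concentrations of test compound, 1 h at 37 °C. Samples then diluted in cold maintenance medium, and residual infectivity titrated by plaque formation on Vero cells. Compound stock 10 mg/ml in DMSO, filter-sterilized. VC50 is the concentration inactivating virions by 50%.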

[1] = test system: endothelin-converting enzyme; details: ref [20]; cited from earlier work

CC(C)CCC[C@@H](C)[C@H]1CC[C@H]2[C@@H]3CC[C@H]4C[C@H](O)[C@@H](O)C[C@]4(C)[C@H]3CC[C@]12C [Compound 5, 2β,3α-Dihydroxy-5α-cholestane]
Activity against HSV-2 (HSV-2 strain G): not active | VC50, concentration required to inactivate virus by 50%±S.D. (HSV-2): > 100 µg/mL

C=CCCC[C@@H](C)[C@H]1CC[C@H]2[C@@H]3CC[C@H]4C[C@H](OS(=O)(=O)O)[C@@H](OS(=O)(=O)O)C[C@]4(C)[C@H]3CC[C@]12C [Compound 19, Halistanol disulfate B]
Activity in the endothelin-converting enzyme assay [1]: active
